Calls of active or inactive are those of the source. The calls are words filed in the database; no cut-off is given here.
Legend:
L1210 = experiment: Antiproliferative activity against mouse L1210 after 48 hrs by SRB assay; assay type: functional, cell-based; details: L1210, 48 h
M21 [1] = experiment: Disruption of cytoskeleton microtubule structure of human M21 cells at 5 times IC50 after 16 hrs by indirect immunofluorescence assay; assay type: functional, cell-based
Summary of the method: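 Cells were fixed in 3.7% formaldehyde, permeabilized with saponin, and stained with anti-β-tubulin TUB 2.1, Alexa-488 anti-mouse secondary and DAPI. Fluorescence microscopy was used for imaging.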

M21 [2] = experiment: Cell cycle arrest in human M21 cells assessed as accumulation at G2/M phase at 5 times IC50 after 24 hrs using propidium iodide staining by flow cytometric analysis (reference value: 9%); assay type: functional
Summary of the method: (§1)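 Cells were trypsinized, fixed in ice-cold ethanol, treated with RNase, and stained with propidium iodide (1 mg/mL stock) for 1 h on ice. Cell-cycle distribution was measured by flow cytometry.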

DU-145 = experiment: Antiproliferative activity against human DU145 after 48 hrs by SRB assay; assay type: functional, cell-based; details: DU-145, 48 h
M21 [3] = experiment: Cell cycle arrest in human M21 cells assessed as accumulation at S phase at 5 times IC50 after 24 hrs using propidium iodide staining by flow cytometric analysis (reference value: 30%); assay type: functional; summary of the method: as §1
CHO-VV 3-2 [4] = experiment: Ratio of IC50 for colchicine and vinblastine-resistant CHO-VV 3-2 cells to IC50 for CHO cells; assay type: functional, Cricetulus griseus
Summary of the method: (§2)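 Each ratio is the IC50 in the resistant line divided by the IC50 in its parental line (CHO for CHO-TAX 5-6 and CHO-VV 3-2; CEM for CEM-VLB).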

K562 = experiment: Antiproliferative activity against human K562 after 48 hrs by SRB assay; assay type: functional, cell-based; details: K562, 48 h
[5] = Toxicity against fertilized chicken embryo assessed as mortality at 3 ug, iv by CAM assay; assay type: organism-based, Gallus gallus; details: in vivo, read-out: Activity
Summary of the method: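 HT-1080 fibrosarcoma cells (3.5 × 10⁵ cells/egg) grafted onto the chorioallantoic membrane of fertilized chicken eggs (10 days preincubation). On day 11, drug in DMSO diluted into excipient (ethanol:cremophor:PBS 6.25:6.25:87.5) given iv at 3 µg per egg. Chick mortality recorded over 7-day tumor growth period. Untreated eggs as negative controls and for normalization. Cumulative results from two independent experiments, 10–12 eggs each.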

CCRF-CEM [6] = experiment: Antiproliferative activity against human CEM after 48 hrs by SRB assay; assay type: functional, cell-based
HT-1080 [7] = experiment: Antiproliferative activity against human HT1080 after 48 hrs by SRB assay; assay type: functional, cell-based; details: HT-1080, 48 h
Summary of the method: (§3)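 Adherent cells were seeded per line (e.g. HT-29 5000, M21 3500, MCF7 7500, CHO and CHO-VV 3-2 and CHO-TAX 5-6 1000 cells/well) and grown 24 h at 37 °C, 5% CO₂. DMSO-solubilized drug was diluted in medium and added at 1000–0.98 nM for 48 h. Cells were fixed with cold 10% TCA and stained with 0.1% sulforhodamine B, with absorbance read at 530–565 nm.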

[8] = Antiproliferative activity against human multidrug-resistant CEM/VLB cells after 48 hrs by SRB assay; assay type: functional
CHO-TAX 5-6 [9] = experiment: Ratio of IC50 for paclitaxel-resistant CHO-TAX 5-6 cells to IC50 for CHO cells; assay type: functional, Cricetulus griseus; summary of the method: as §2
CHO = experiment: Antiproliferative activity against Chinese hamster CHO after 48 hrs by SRB assay; details: Cricetulus griseus
MCF7 = experiment: Antiproliferative activity against human MCF7 cells after 48 hrs by SRB assay; assay type: functional, cell-based; details: MCF7, 48 h; summary of the method: as §3
[10] = Antiproliferative activity against mouse B16F0 after 48 hrs by SRB assay
M21 [11] = experiment: Antiproliferative activity against human M21 cells after 48 hrs by SRB assay; assay type: functional, cell-based; details: M21, 48 h; summary of the method: as §3
CHO-TAX 5-6 [12] = experiment: Antiproliferative activity against paclitaxel-resistant CHO-TAX 5-6 cells after 48 hrs by SRB assay; assay type: functional, cell-based; details: Cricetulus griseus, CHO-TAX 5-6, 48 h; summary of the method: as §3
M21 [13] = experiment: Cell cycle arrest in human M21 cells assessed as accumulation at G0/G1 phase at 5 times IC50 after 24 hrs using propidium iodide staining by flow cytometric analysis (reference value: 61%); assay type: functional; summary of the method: as §1
SK-OV-3 = experiment: Antiproliferative activity against human SKOV3 after 48 hrs by SRB assay; assay type: functional, cell-based; details: SK-OV-3, 48 h; summary of the method: as §3
[14] = Antiproliferative activity against mouse P388D1 after 48 hrs by SRB assay; details: P388D1, 48 h
CHO-VV 3-2 [15] = experiment: Antiproliferative activity against colchicine and vinblastine-resistant CHO-VV 3-2 cells after 48 hrs by SRB assay; assay type: functional, cell-based; details: Cricetulus griseus, CHO-VV 3-2, 48 h; summary of the method: as §3
HT-1080 [16] = experiment: Antitumor activity against human HT1080 cells xenografted in chicken chorioallantoic membrane assessed as inhibition of tumor growth at 3 ug, iv measured on day 17 by CAM assay; assay type: functional
Summary of the method: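 Fertilized chicken eggs were incubated 10 days, then 3.5 × 10⁵ HT-1080 cells/egg were applied to the exposed chorioallantoic membrane. On day 11, drug was given iv in DMSO diluted in excipient (ethanol:cremophor:PBS 6.25:6.25:87.5). Read-out was tumor wet weight as % of untreated eggs, plus chick mortality. Data were pooled from two independent experiments of 10–12 eggs each.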

MDA-MB-231 [17] = experiment: Displacement of N,N'-ethylenebis(iodoacetamide) from beta-tubulin colchicine-binding site in human MDA-MB-231 cells at 1000 times IC50 preincubated for 2 hrs before N,N'-ethylenebis(iodoacetamide) addition measured after 1.5 hrs by chemiluminescence assay; assay type: cell-based
Summary of the method: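 EBI (100, final) was added for 1.5 h at 37 °C with drug present; control was 0.5% DMSO. Sonicated lysates (20 µg protein) were run on 10% SDS-PAGE and blotted with anti-β-tubulin TUB 2.1. The β-tubulin–EBI adduct was scored by ECL.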

CCRF-CEM [18] = experiment: Ratio of IC50 for human multidrug-resistant CEM/VLB cells to IC50 for human CEM cells; assay type: functional; summary of the method: as §2
MDA-MB-231 [19] = experiment: Antiproliferative activity against human MDA-MB-231 after 48 hrs by SRB assay; assay type: functional, cell-based; details: MDA-MB-231, 48 h
HT-29 = experiment: Antiproliferative activity against human HT-29 cells after 48 hrs by SRB assay; assay type: functional, cell-based; details: HT-29, 48 h; summary of the method: as §3

Row | Compound | IC50 (L1210) [nM] | Activity (M21 [1]) | Activity (M21 [2]) [%] | IC50 (DU-145) [nM] | Activity (M21 [3]) [%] | Ratio IC50 (CHO-VV 3-2 [4]) | IC50 (K562) [nM] | mortality [5] [%] | IC50 (CCRF-CEM [6]) [nM] | IC50 (HT-1080 [7]) [nM] | IC50 [8] [nM] | Ratio IC50 (CHO-TAX 5-6 [9]) | IC50 (CHO) [nM] | IC50 (MCF7) [nM] | IC50 [10] [nM] | IC50 (M21 [11]) [nM] | IC50 (CHO-TAX 5-6 [12]) [nM] | Activity (M21 [13]) [%] | IC50 (SK-OV-3) [nM] | IC50 [14] [nM] | other results
1 | O=C1NCCN1c1ccc(S(=O)(=O)Nc2ccc3[nH]ccc3c2)cc1 | 260 | Active | 51 | 1370 | 22 | 1.4 | 340 | 8 | 410 | 230 | 4840 | 0.49 | 1310 | 170 | 770 | 87 | 640 | 27 | 280 | 520 | IC50 (CHO-VV 3-2 [15]): 1860 nM; inhibition (HT-1080 [16]): inactive; Activity (MDA-MB-231 [17]): Active; Ratio IC50 (CCRF-CEM [18]): 12; IC50 (MDA-MB-231 [19]): 3600 nM; IC50 (HT-29): 130 nM
2 | COc1cc(NS(=O)(=O)c2ccc(N3CCNC3=O)cc2)cc(OC)c1 | 110 | Active | 59 | 700 | 28 | 2.1 | 110 | 13 | 170 | 150 | 1010 | 0.67 | 330 | 170 | 280 | 60 | 220 | 13 | 170 | 200 | IC50 (CHO-VV 3-2 [15]): 690 nM; growth inhibition (GI) (HT-1080 [16]): 31%; Activity (MDA-MB-231 [17]): Active; Ratio IC50 (CCRF-CEM [18]): 5.9; IC50 (MDA-MB-231 [19]): 340 nM; IC50 (HT-29): 78 nM
3 | COc1cccc(NS(=O)(=O)c2ccc(N3CCNC3=O)cc2)c1 | 240 | Active | 61 | 650 | 29 | 1.4 | 230 | 16 | 260 | 200 | 700 | 0.61 | 330 | 120 | 370 | 65 | 200 | 10 | 240 | 250 | IC50 (CHO-VV 3-2 [15]): 450 nM; growth inhibition (GI) (HT-1080 [16]): 41%; Activity (MDA-MB-231 [17]): Active; Ratio IC50 (CCRF-CEM [18]): 2.7; IC50 (MDA-MB-231 [19]): 730 nM; IC50 (HT-29): 120 nM
4 | Cc1cccc(NS(=O)(=O)c2ccc(N3CCNC3=O)cc2)c1 | 180 | Active | 83 | 580 | 16 | 1.2 | 200 | 8 | 200 | 210 | 370 | 0.65 | 230 | 190 | 290 | 69 | 150 | 1 | 200 | 250 | IC50 (CHO-VV 3-2 [15]): 280 nM; inhibition (HT-1080 [16]): inactive; Activity (MDA-MB-231 [17]): Active; Ratio IC50 (CCRF-CEM [18]): 1.9; IC50 (MDA-MB-231 [19]): 1270 nM; IC50 (HT-29): 110 nM
5 | COc1cc(NS(=O)(=O)c2ccc(N3CCNC3=O)cc2)cc(OC)c1OC | 21 | Active | 74 | 51 | 12 | >1.3 | 19 | 40 | 23 | 17 | > 250 | 0.89 | 190 | 18 | 58 | 13 | 170 | 12 | 22 | 38 | IC50 (CHO-VV 3-2 [15]): > 250 nM; growth inhibition (GI) (HT-1080 [16]): 25%; Activity (MDA-MB-231 [17]): Active; Ratio IC50 (CCRF-CEM [18]): >11; IC50 (MDA-MB-231 [19]): 45 nM; IC50 (HT-29): 21 nM
6 | Cc1cc(C)cc(NS(=O)(=O)c2ccc(N3CCNC3=O)cc2)c1 | 110 | Active | 78 | 430 | 21 | 1.2 | 110 | 8 | 170 | 150 | 400 | 0.57 | 210 | 100 | 260 | 63 | 120 | 1 | 190 | 210 | IC50 (CHO-VV 3-2 [15]): 250 nM; inhibition (HT-1080 [16]): inactive; Activity (MDA-MB-231 [17]): Active; Ratio IC50 (CCRF-CEM [18]): 2.4; IC50 (MDA-MB-231 [19]): 1220 nM; IC50 (HT-29): 82 nM
7 | CCc1cccc(NS(=O)(=O)c2ccc(N3CCNC3=O)cc2)c1 | 200 | Active | 95 | 730 | 5 | 1.1 | 230 | 11 | 200 | 200 | 450 | 0.61 | 230 | 130 | 270 | 82 | 140 | 0 | 230 | 250 | IC50 (CHO-VV 3-2 [15]): 250 nM; growth inhibition (GI) (HT-1080 [16]): 45%; Activity (MDA-MB-231 [17]): Active; Ratio IC50 (CCRF-CEM [18]): 2.3; IC50 (MDA-MB-231 [19]): 1410 nM; IC50 (HT-29): 110 nM
8 | Cc1ccc(C)c(NS(=O)(=O)c2ccc(N3CCNC3=O)cc2)c1 | 81 | Active | 79 | 1610 | 20 | 1.4 | 72 | 27 | 74 | 65 | 120 | 0.7 | 77 | 48 | 86 | 27 | 54 | 1 | 72 | 79 | IC50 (CHO-VV 3-2 [15]): 110 nM; inhibition (HT-1080 [16]): inactive; Activity (MDA-MB-231 [17]): Active; Ratio IC50 (CCRF-CEM [18]): 1.6; IC50 (MDA-MB-231 [19]): 110 nM; IC50 (HT-29): 46 nM
